According to paper PMC5771842 (Nature chemical biology, 2018):
Entries after “also recorded” stand apart in the source; their conditions may differ.

How the values were obtained:
[1] = tested on: CEM 1A2 tat/rev++ T-cells; experiment: HIV cytoprotection assay; type: cell-based, human; conditions: CEM 1A2 T cells
MC99IIIBΔTat-Rev HIV-1 = experiment: HIV cytoprotection assay; type: cell-based; conditions: CEM 1A2 tat/rev++ cells
Method in brief: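 CEM 1A2 tat/rev++ cells, which die on HIV infection, grown in RPMI-1640 with 20% FBS, bicarbonate and antibiotic-antimycotic at 37°C, 5% CO2; 12,500 cells/well. Test compound added in DMSO, then HIV-1 MC99IIIBΔTat-Rev; 4-day incubation. MTT added for 1–2 h, formazan dissolved in DMSO, absorbance read at 590 nm. Triplicate per dose; infected, uninfected, media-only and AZT controls. IC50/CC50 estimated by eye.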

Substance: divamide C [Compound 3]
- cytotoxicity, in words [1]: neither cytotoxic nor anti-HIV activities
- anti-HIV activity (cytoprotection), in words (MC99IIIBΔTat-Rev HIV-1): essentially inactive; also recorded: neither cytotoxic nor anti-HIV activities; also recorded: lacked any detectable cytoprotection
